These results are taken from ChEMBL document CHEMBL1938298, “Synthesis and characterization of [¹²⁵I]2-iodo N-[(S)-{(S)-1-methylpiperidin-2-yl}(phenyl)methyl]3-trifluoromethyl-benzamide as novel imaging probe for glycine transporter 1” (Bioorg Med Chem, 2011).

Activity calls are given as the source filed them. No cut-off for these calls is given here.

Series [1] concerns Mus musculus. Kind of series: In vivo binding affinity to GlyT1 in ddY mouse brain thalamus at 200 kBq, iv after 60 mins by autoradiography relative to control. The format is functional, organism-based. Particulars: tested as the 125I-labelled form.
In series [2] the target is T1, Sodium- and chloride-dependent glycine transporter 1 (Rattus norvegicus) (UniProt P28572).
T1 sequence (whole entry): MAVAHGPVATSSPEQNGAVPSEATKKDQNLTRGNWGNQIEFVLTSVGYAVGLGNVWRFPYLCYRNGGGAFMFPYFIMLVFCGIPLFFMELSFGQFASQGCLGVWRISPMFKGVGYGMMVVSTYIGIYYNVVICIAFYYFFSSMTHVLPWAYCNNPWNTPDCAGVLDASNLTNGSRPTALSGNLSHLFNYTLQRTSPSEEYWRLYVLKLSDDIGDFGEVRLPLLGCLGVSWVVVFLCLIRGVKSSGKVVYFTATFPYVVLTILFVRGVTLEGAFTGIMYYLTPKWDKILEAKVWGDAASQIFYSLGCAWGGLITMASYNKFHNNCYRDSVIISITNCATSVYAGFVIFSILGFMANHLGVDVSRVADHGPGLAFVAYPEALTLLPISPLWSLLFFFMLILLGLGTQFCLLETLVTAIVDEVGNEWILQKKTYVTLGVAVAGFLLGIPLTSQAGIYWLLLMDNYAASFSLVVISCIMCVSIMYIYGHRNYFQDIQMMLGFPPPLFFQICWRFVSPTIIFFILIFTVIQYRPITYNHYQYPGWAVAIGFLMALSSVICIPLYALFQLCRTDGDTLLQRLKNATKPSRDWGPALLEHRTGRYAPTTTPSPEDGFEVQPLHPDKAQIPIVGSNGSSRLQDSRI
Kind of series: Binding affinity to GlyT1 in rat brain thalamus at 0.03 to 0.04 nM preincubated for 20 mins in binding buffer before compound addition measured after 30 mins by autoradiography in presence of 0.01 mM GlyT1 inhibitor HPCP relative to control. The format is tissue-based. To be noted: tested as the 125I-labelled form.

Series [3] addresses T1, Sodium- and chloride-dependent glycine transporter 1 (Rattus norvegicus). The series can be described thus: Binding affinity to GlyT1 in rat brain cerebellum at 0.03 to 0.04 nM preincubated for 20 mins in binding buffer before compound addition measured after 30 mins by autoradiography in presence of 10 mM GlyT1 substrate glycine relative to control. The class given is tissue-based. To be noted: tested as the 125I-labelled form. An outline of the steps: (§1)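 Rat brain sagittal sections (20 µm) preincubated 20 min at 25 °C in Tris-HCl buffer pH 7.5 (NaCl, KCl, MgCl2, CaCl2), then 30 min at 25 °C with [125I] tracer (100 kBq, 0.03–0.04 nM) plus competitor (10 µM; glycine 1 or 10 mM). Cold washes, imaging plate 3 days, ROI PSL minus background per mm². % control from ≥triplicate slices, three rats.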

Series [4] deals with Mus musculus. Kind of series: In vivo binding affinity to GlyT1 in ddY mouse brain striatum at 33.3 kBq, iv after 30 mins in presence of SSR504734 2 mg/kg, iv administered 15 mins prior to compound administration relative to control. The format is functional, organism-based. More on the design: dose 2 mg/kg. Particulars: tested as the 125I-labelled form.
The subject of series [5] is Mus musculus. The series can be described thus: In vivo binding affinity to GlyT1 in ddY mouse brain hippocampus at 200 kBq, iv after 60 mins by autoradiography relative to control. The format is functional, organism-based. To be noted: tested as the 125I-labelled form. An outline of the steps: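 Ex vivo autoradiography in mice given 200 kBq [125I]tracer i.v. and killed at 60 min. Brains were removed, frozen on dry ice and cut into 20 µm sagittal cryosections, which were exposed to an imaging plate for 7 days. Regional signal was quantified as PSL/mm² (n = 5) and compared to control by Kruskal–Wallis with Dunn's post-test.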

Series [6] addresses T1, Sodium- and chloride-dependent glycine transporter 1 (Rattus norvegicus). The series can be described thus: Binding affinity to GlyT1 in rat brain medullary region at 0.03 to 0.04 nM preincubated for 20 mins in binding buffer before compound addition measured after 30 mins by autoradiography in presence of 0.01 mM NMDA receptor glycine site antagonist L-701,324 relative to control. The class given is tissue-based. Particulars: tested as the 125I-labelled form. An outline of the steps:
as §1

For series [7] the target is unchanged. Kind of series: Binding affinity to GlyT1 in rat brain corpus callosum at 0.03 to 0.04 nM preincubated for 20 mins in binding buffer before compound addition measured after 30 mins by autoradiography in presence of 0.01 mM NMDA receptor glycine site antagonist L-701,324 relative to control. The format is tissue-based. Particulars: tested as the 125I-labelled form. The method in brief:
as §1

Series [8] has the same target. Kind of series: Binding affinity to GlyT1 in rat brain medullary region at 0.03 to 0.04 nM preincubated for 20 mins in binding buffer before compound addition measured after 30 mins by autoradiography in presence of GlyT1 inhibitor N-Me-SSR504734 relative to control. To be noted: tested as the 125I-labelled form. The format is tissue-based. An outline of the steps:
as §1

Series [9] has the same target. Kind of series: Binding affinity to GlyT1 in rat brain cerebellar white matter at 0.03 to 0.04 nM preincubated for 20 mins in binding buffer before compound addition measured after 30 mins by autoradiography relative to control. The class given is tissue-based. Particulars: tested as the 125I-labelled form.
Series [10] has the same target. Kind of series: Binding affinity to GlyT1 in rat brain striatum at 0.03 to 0.04 nM preincubated for 20 mins in binding buffer before compound addition measured after 30 mins by autoradiography in presence of 0.01 mM GlyT1 inhibitor HPCP relative to control. The format is tissue-based. Particulars: tested as the 125I-labelled form.
Series [11] relates to Blood. The series can be described thus: Drug uptake in ddY mouse blood at 11.1 kBq, iv after 15 min by gamma counting. The class given is ADME, organism-based. Particulars: in vivo. The method in brief:
(§2)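 Male ddY mice (6 weeks, 30–35 g) received about 11.1 kBq [125I]tracer in 0.1 mL i.v. via tail vein. Killed at set times, organs dissected and weighed, radioactivity gamma counted. Reported as % injected dose/g tissue, mean ± SD, n = 5–6.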

Series [12] deals with Kidney. The series can be described thus: Drug uptake in ddY mouse kidney at 11.1 kBq, iv after 30 min by gamma counting. The format is ADME, organism-based. Particulars: in vivo, 0.5 h. The method in brief:
(§3)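 Male ddY mice (6 weeks, 30–35 g) were given about 11.1 kBq of [125I]tracer in 0.1 mL i.v. via the tail vein. At each time point the animals were killed and organs dissected, weighed and gamma-counted. Uptake is expressed as % injected dose per gram of tissue, mean ± SD, n = 5–6.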

The subject of series [13] is Mus musculus. Kind of series: In vivo binding affinity to GlyT1 in ddY mouse brain medullary region at 33.3 kBq, iv after 30 mins in presence of nonradioactive compound 2 mg/kg, iv administered 15 mins prior to compound administration relative to control. The class given is functional, Medulla of organ.
Series [14] relates to Blood. The series can be described thus: Drug uptake in ddY mouse blood at 11.1 kBq, iv after 60 min by gamma counting. The class given is ADME, organism-based. Particulars: in vivo, 1 h. The method in brief: as §2
A further series deals with Liver. The series can be described thus: Drug uptake in ddY mouse liver at 11.1 kBq, iv after 60 min by gamma counting. The format is ADME, organism-based. To be noted: in vivo, 1 h. The method in brief: as §3
Series [15] concerns Mus musculus. The series can be described thus: In vivo binding affinity to GlyT1 in ddY mouse brain medullary region at 33.3 kBq, iv after 60 mins in presence of N-Me-SSR504734 2 mg/kg, iv administered 15 mins prior to compound administration relative to control. The format is functional, Medulla of organ.
Series [16] deals with Mus musculus. Kind of series: In vivo binding affinity to GlyT1 in ddY mouse brain thalamus at 33.3 kBq, iv after 60 mins in presence of N-Me-SSR504734 2 mg/kg, iv administered 15 mins prior to compound administration relative to control. The format is functional.
The subject of the next series is Spleen. The series can be described thus: Drug uptake in ddY mouse spleen at 11.1 kBq, iv after 0.5 min by gamma counting. The class given is ADME, organism-based. To be noted: in vivo. The method in brief: as §3
The next series deals with Nucleic Acid. Kind of series: Ratio of drug level in brain to blood in ddY mouse at 11.1 kBq, iv after 0.5 min by gamma counting. The class given is ADME, organism-based.
In series [17] the test system is Kidney. The series can be described thus: Drug uptake in ddY mouse kidney at 11.1 kBq, iv after 15 min by gamma counting. The class given is ADME, organism-based. Particulars: in vivo. The method in brief:
as §3

For `CN1CCCC[C@H]1[C@@H](NC(=O)c1cccc(C(F)(F)F)c1I)c1ccccc1`, the result (with Mus musculus [1]; in series [9]) was Active. Further, the Activity in series [2] turned out to be 22.5%; in series [3] it was 44.9%; in series [6] it was 104%; in [7] it was 92.5%; in series [8], 20.6%; in series [10], 31.8%. For the same compound, the outcome with Mus musculus [4] and in the series with Mus musculus [5] was inactive.
Take `CN1CCCC[C@H]1[C@@H](NC(=O)c1cccc(C(F)(F)F)c1[125I])c1ccccc1`: the Drug uptake in the series on Blood [11] worked out at 0.69 % ID/g; in the series with Kidney [12], 10.22 % ID/g; with Blood [14], 0.8 % ID/g; in the series with Liver, 16.04 % ID/g; in the series on Spleen, 0.97 % ID/g; in the series on Kidney [17], 8.86 % ID/g. The figures for the Activity in the series with Mus musculus [13], with Mus musculus [15] and in the series with Mus musculus [16] were 53%, 47% and 56%, respectively. Also, in the series on Nucleic Acid, the Ratio worked out at 0.38.
